Measurements taken from ChEMBL document CHEMBL2034819, “β-Lapachone analogs with enhanced antiproliferative activity” (Eur J Med Chem, 2012).
Activity calls are given as the source filed them. The rule behind the calls is not given here.

Columns and labels:
HeLa [1] = experiment: Growth inhibition of human HeLa cells by SRB assay; assay type: functional
How it was run: (§1)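 Cells kept in RPMI 1640 with 5% heat-inactivated FCS and 2 mM L-glutamine. Plated at 10 000 (HBL-100, SW1573), 15 000 (HeLa) or 20 000 (WiDr) cells/well. Drug added on day 1, in triplicate, over 1–100 µM with 0.25% DMSO final. Exposure 48 h. Cells TCA-fixed 60 min at 4 °C, then SRB-stained, OD 492 nm, background-corrected. GI50 reported.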

HBL-100 [2] = experiment: Growth inhibition of human HBL100 cells by SRB assay; assay type: functional; how it was run: as §1
WiDr [3] = experiment: Growth inhibition of human WiDr cells by SRB assay; assay type: functional; how it was run: as §1
SW1573 [4] = experiment: Growth inhibition of human SW1573 cells by SRB assay; assay type: functional; how it was run: as §1
SW1573 [5] = experiment: Cell cycle arrest in human SW1573 cells assessed as accumulation at S phase after 24 hrs by flow cytometric analysis; assay type: functional, cell-based
How it was run: (§2)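 Cells seeded at 2.5–5 × 10^5 per well and treated after 24 h at two concentrations per agent for a further 24 h. Harvested, then fixed in ice-cold 70% EtOH overnight. Treated with DNase-free RNase at 37 °C for 30 min and stained with PI. DNA content read by flow cytometry on 20 000 cells/sample. G0/G1, S and G2/M fractions gated.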

SW1573 [6] = experiment: Cell cycle arrest in human SW1573 cells assessed as accumulation at G2/M phase after 24 hrs by flow cytometric analysis; assay type: functional, cell-based; how it was run: as §2
WiDr [7] = experiment: Cell cycle arrest in human WiDr cells assessed as accumulation at S phase after 24 hrs by flow cytometric analysis; assay type: functional, cell-based; how it was run: as §2
HBL-100 [8] = experiment: Cell cycle arrest in human HBL100 cells assessed as accumulation at S phase after 24 hrs by flow cytometric analysis; assay type: functional, cell-based; how it was run: as §2
HBL-100 [9] = experiment: Cell cycle arrest in human HBL100 cells assessed as accumulation at G2/M phase after 24 hrs by flow cytometric analysis; assay type: functional, cell-based; how it was run: as §2
[10] = molecular target: DNA topoisomerase 2-alpha (Homo sapiens) (UniProt P11388); experiment: Inhibition of human topoisomerase 2alpha-mediated kDNA decatenation
Chain of DNA topoisomerase 2-alpha (Homo sapiens) (P11388 whole entry): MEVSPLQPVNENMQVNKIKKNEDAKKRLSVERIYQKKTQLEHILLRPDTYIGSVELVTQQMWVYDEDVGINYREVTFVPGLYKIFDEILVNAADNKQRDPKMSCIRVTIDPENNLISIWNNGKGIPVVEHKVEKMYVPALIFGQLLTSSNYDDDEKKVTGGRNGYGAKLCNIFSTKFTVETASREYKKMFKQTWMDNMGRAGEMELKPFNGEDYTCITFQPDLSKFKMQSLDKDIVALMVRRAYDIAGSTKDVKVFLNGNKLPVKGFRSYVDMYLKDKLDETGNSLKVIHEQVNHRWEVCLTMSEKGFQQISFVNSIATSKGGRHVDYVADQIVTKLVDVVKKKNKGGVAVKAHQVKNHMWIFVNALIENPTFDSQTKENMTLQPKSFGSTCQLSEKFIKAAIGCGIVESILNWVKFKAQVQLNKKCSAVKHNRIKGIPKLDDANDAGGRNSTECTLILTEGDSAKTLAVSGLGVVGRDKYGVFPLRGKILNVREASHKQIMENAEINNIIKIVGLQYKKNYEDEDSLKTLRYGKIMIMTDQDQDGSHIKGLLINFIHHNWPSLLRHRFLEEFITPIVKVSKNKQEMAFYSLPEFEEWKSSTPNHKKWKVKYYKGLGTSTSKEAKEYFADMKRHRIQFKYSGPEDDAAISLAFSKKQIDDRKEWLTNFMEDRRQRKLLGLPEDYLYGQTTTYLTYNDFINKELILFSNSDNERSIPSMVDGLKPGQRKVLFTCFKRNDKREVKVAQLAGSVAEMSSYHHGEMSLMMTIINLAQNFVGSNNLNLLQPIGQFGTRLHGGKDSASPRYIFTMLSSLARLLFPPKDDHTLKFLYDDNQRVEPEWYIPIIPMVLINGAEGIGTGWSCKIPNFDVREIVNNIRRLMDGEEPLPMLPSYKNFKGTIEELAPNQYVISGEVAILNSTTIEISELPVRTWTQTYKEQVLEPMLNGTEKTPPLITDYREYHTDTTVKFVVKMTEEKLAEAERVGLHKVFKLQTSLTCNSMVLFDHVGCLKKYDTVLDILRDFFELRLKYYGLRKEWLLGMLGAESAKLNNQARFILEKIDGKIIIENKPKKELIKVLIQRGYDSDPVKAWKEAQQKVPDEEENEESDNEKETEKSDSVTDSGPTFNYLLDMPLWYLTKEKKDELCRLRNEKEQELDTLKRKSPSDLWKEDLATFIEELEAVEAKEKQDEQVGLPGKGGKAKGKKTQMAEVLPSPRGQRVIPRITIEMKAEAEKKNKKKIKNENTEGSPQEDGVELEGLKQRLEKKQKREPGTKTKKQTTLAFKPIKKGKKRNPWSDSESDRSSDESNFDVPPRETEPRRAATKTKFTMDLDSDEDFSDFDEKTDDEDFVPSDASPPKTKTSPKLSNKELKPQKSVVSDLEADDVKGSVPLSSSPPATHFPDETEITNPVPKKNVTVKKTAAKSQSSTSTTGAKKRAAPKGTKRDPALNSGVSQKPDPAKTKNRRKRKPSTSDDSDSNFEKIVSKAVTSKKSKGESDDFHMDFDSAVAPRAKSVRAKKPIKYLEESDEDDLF

WiDr [11] = experiment: Cell cycle arrest in human WiDr cells assessed as accumulation at G2/M phase after 24 hrs by flow cytometric analysis; assay type: functional, cell-based; how it was run: as §2
HeLa [12] = experiment: Cell cycle arrest in human HeLa cells assessed as accumulation at G2/M phase after 24 hrs by flow cytometric analysis; assay type: functional, cell-based; how it was run: as §2
HeLa [13] = experiment: Cell cycle arrest in human HeLa cells assessed as accumulation at S phase after 24 hrs by flow cytometric analysis; assay type: functional, cell-based; how it was run: as §2
HeLa [14] = experiment: Induction of DNA damage in human HeLa cells assessed as increase in chk2 phosphorylation at 3 uM after 24 hrs by immunoblot analysis; assay type: functional, cell-based
How it was run: (§3)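 HeLa cells exposed to 3 µM for several time intervals. Lysed in Tris pH 8.0/NP-40 buffer with protease and phosphatase inhibitors, and debris pelleted. Proteins resolved by SDS-PAGE and blotted to PVDF. Probed for PARP-1, procaspase 3, cyclin A, cyclin E, MRE11, p-Chk2 and γ-H2AX, with α-tubulin as loading control. HRP secondaries with luminol/p-iodophenol detection.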

HeLa [15] = experiment: Induction of apoptosis in human HeLa cells assessed as PARP cleavage at 3 uM after 24 hrs by immunoblot analysis; assay type: functional, cell-based; how it was run: as §3
HeLa [16] = experiment: Induction of intracellular reactive oxygen species production in human HeLa cells at 3 uM after 3 hrs DCFH-DA staining-based flow cytometric analysis relative to control; assay type: functional
How it was run: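 HeLa cells seeded at 3 × 10^5 per well and treated 24 h later at 3 µM for 3 h. Co-incubated with 5 µM DCFH-DA for 1 h at 37 °C. DCF fluorescence read by flow cytometry on 10 000 cells/sample and compared with untreated cells. H2O2 (500 µM) served as positive control.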

HeLa [17] = experiment: Increase in cyclin A expression in human HeLa cells at 3 uM after 24 hrs by immunoblot analysis; assay type: functional, cell-based; how it was run: as §3
HeLa [18] = experiment: Induction of apoptosis in human HeLa cells assessed as caspase 3 cleavage at 3 uM after 24 hrs by immunoblot analysis; assay type: functional, cell-based; how it was run: as §3
[19] = Cytotoxicity against mouse erythrocytes assessed as lytic effect; assay type: cell-based; details: erythrocyte
HeLa [20] = experiment: Induction of DNA damage in human HeLa cells assessed as increase in gamma-H2AX phosphorylation at 3 uM after 24 hrs by immunoblot analysis; assay type: functional, cell-based; how it was run: as §3
HeLa [21] = experiment: Decrease in cyclin E expression in human HeLa cells at 3 uM after 24 hrs by immunoblot analysis; assay type: functional, cell-based; how it was run: as §3
HeLa [22] = experiment: Increase in MRE11A expression in human HeLa cells at 3 uM after 24 hrs by immunoblot analysis; assay type: functional, cell-based; how it was run: as §3

GI50 (HeLa [1]) [nM]	GI50 (SW1573 [4]) [nM]	Structure (SMILES)	GI50 (HBL-100 [2]) [nM]	GI50 (WiDr [3]) [nM]	other results
2500	2300	CC1(C)CCC2=C(O1)c1ccc(O)cc1C(=O)C2=O	2300	21000	
1800	460	COc1cccc2c1C1=C(CCC(C)(C)O1)C(=O)C2=O	690	2100	
1700	450	COc1ccc2c(c1)C(=O)C(=O)C1=C2OC(C)(C)CC1	410	27000	
18000	17000	COc1ccc2c(c1)C(=O)C(O)=C(CC=C(C)C)C2=O	19000	68000	
30000	26000	COc1cccc2c1C(=O)C(CC=C(C)C)=C(O)C2=O	22000	> 100000	
1000	840	CC1(C)CCC2=C(O1)c1ccccc1C(=O)C2=O [LAPACHONE]	380		Activity (SW1573 [5]): Dose-dependent effect; Activity (SW1573 [6]): Dose-dependent effect; Activity (WiDr [7]): Dose-dependent effect; Activity (HBL-100 [8]): Dose-dependent effect; Activity (HBL-100 [9]): Dose-dependent effect; inhibition [10]: inactive; Activity (WiDr [11]): Dose-dependent effect; Activity (HeLa [12]): Dose-dependent effect; Activity (HeLa [13]): Dose-dependent effect
210	29	CC1(C)CCC2=C(O1)c1cccc(O)c1C(=O)C2=O	36	2000	Activity (HeLa [14]): Active; Activity (SW1573 [5]): Dose-dependent effect; Activity (SW1573 [6]): Dose-dependent effect; Activity (WiDr [7]): Dose-dependent effect; Activity (HBL-100 [8]): Dose-dependent effect; Activity (HBL-100 [9]): Dose-dependent effect; Activity (HeLa [15]): inactive; inhibition [10]: inactive; fold change (FC) (HeLa [16]): 6; Activity (HeLa [17]): Active; Activity (HeLa [18]): inactive; Activity [19]: Non-toxic; Activity (HeLa [20]): Active; Activity (WiDr [11]): Dose-dependent effect; Activity (HeLa [12]): Dose-dependent effect; Activity (HeLa [21]): Active; Activity (HeLa [22]): Active; Activity (HeLa [13]): Dose-dependent effect
5100	1400	COc1cccc2c1C(=O)C(=O)C1=C2OC(C)(C)CC1	2700	86000	
1600	230	CC1(C)CCC2=C(O1)c1cccc(OC(=O)C(C)(C)C)c1C(=O)C2=O	180	2100	
40000	27000	COc1ccc2c(c1)C(=O)C1=C(CCC(C)(C)O1)C2=O	28000	82000	
> 100000	> 100000	COc1cccc2c1C(=O)C1=C(OC(C)(C)CC1)C2=O	28000	> 100000	
1100	360	CC1(C)CCC2=C(O1)c1c(O)cccc1C(=O)C2=O	620	1900	Activity (SW1573 [5]): Dose-dependent effect; Activity (SW1573 [6]): Dose-dependent effect; Activity (WiDr [7]): Dose-dependent effect; Activity (HBL-100 [8]): Dose-dependent effect; Activity (HBL-100 [9]): Dose-dependent effect; inhibition [10]: inactive; Activity (WiDr [11]): Dose-dependent effect; Activity (HeLa [12]): Dose-dependent effect; Activity (HeLa [13]): Dose-dependent effect
1800	19000	CC1(C)CCC2=C(O1)C(=O)c1c(O)cccc1C2=O	3400	14000	
